Results published in ChEMBL document CHEMBL3860041, “Synthesis, biological evaluation and molecular modeling study of some new methoxylated 2-benzylthio-quinazoline-4(3H)-ones as nonclassical antifolates” (Bioorg Med Chem Lett, 2016).

Legend:
Type in all cases: functional
[1] = Growth inhibition of human KM12 cells at 10 uM after 48 hrs by SRB assay relative to control; details: KM12, 48 h, read-out: GI
Summary of the method: (§1)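 NCI 60-cell-line panel, nine tumor subpanels; compounds tested at a single dose of 10 μM in the primary screen.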

Leukemia cell = assay: Potency index, ratio of 5-fluorouracil GI50 to compound GI50 for human leukemia cells
Summary of the method: (§2)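 GI50 for each cell line came from NCI panel testing over a 5-log dose range, with 5-fluorouracil tested alongside as the reference drug. The index relates the 5-fluorouracil GI50 to the compound GI50 within each tumour subpanel.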

[2] = Growth inhibition of human non-small cell lung cancer cells after 48 hrs by SRB assay; details: Cancer cell lines
Summary of the method: (§3)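 Follow-up NCI panel testing over a 5-log dose range for each cell line. GI50, TGI and LC50 were monitored, with 5-fluorouracil run as the positive control. Values are grouped by tumour subpanel.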

[3] = Growth inhibition of human NCI-H522 cells at 10 uM after 48 hrs by SRB assay relative to control; details: NCI-H522, 48 h, read-out: GI; summary of the method: as §1
[4] = Growth inhibition of human SKOV3 cells at 10 uM after 48 hrs by SRB assay relative to control; details: SK-OV-3, 48 h, read-out: GI
Summary of the method: (§4)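 Primary screen across the full NCI 60 human tumour cell line panel, which covers nine tumour subpanels. A single dose of 10 μM was applied to each line, and growth was recorded for each cell line.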

[5] = Growth inhibition of human SN12C cells at 10 uM after 48 hrs by SRB assay relative to control; details: read-out: GI; summary of the method: as §4
[6] = Growth inhibition of human OVCAR8 cells at 10 uM after 48 hrs by SRB assay relative to control; details: OVCAR-8, 48 h, read-out: GI; summary of the method: as §1
[7] = Growth inhibition of human T47D cells at 10 uM after 48 hrs by SRB assay relative to control; details: read-out: GI; summary of the method: as §4
[8] = Growth inhibition of human PC3 cells at 10 uM after 48 hrs by SRB assay relative to control; details: PC-3, 48 h, read-out: GI; summary of the method: as §1
[9] = Growth inhibition of human HCT15 cells at 10 uM after 48 hrs by SRB assay relative to control; details: HCT-15, 48 h, read-out: GI; summary of the method: as §1
[10] = Growth inhibition of human ovarian cancer cells after 48 hrs by SRB assay; details: Cancer cell lines; summary of the method: as §3
[11] = Growth inhibition of human Hs 578T cells at 10 uM after 48 hrs by SRB assay relative to control; details: read-out: GI; summary of the method: as §1
[12] = Growth inhibition of human HCC2998 cells at 10 uM after 48 hrs by SRB assay relative to control; details: HCC 2998, 48 h, read-out: GI; summary of the method: as §1
[13] = Growth inhibition of human NCI-322M cells at 10 uM after 48 hrs by SRB assay relative to control; details: read-out: GI; summary of the method: as §1
[14] = Growth inhibition of human SK-MEL-2 cells at 10 uM after 48 hrs by SRB assay relative to control; details: SK-MEL-2, 48 h, read-out: GI; summary of the method: as §4
[15] = Growth inhibition of human SF295 cells at 10 uM after 48 hrs by SRB assay relative to control; details: SF-295, 48 h, read-out: GI; summary of the method: as §1
Cancer cell lines [16] = assay: Potency index, ratio of 5-fluorouracil GI50 to compound GI50 for human colon cancer cells; summary of the method: as §2
Melanoma cell = assay: Potency index, ratio of 5-fluorouracil GI50 to compound GI50 for human melanoma cells; summary of the method: as §2
[17] = Growth inhibition of human COLO205 cells at 10 uM after 48 hrs by SRB assay relative to control; details: COLO 205, 48 h, read-out: GI; summary of the method: as §1
[18] = Growth inhibition of human MALME-3M cells at 10 uM after 48 hrs by SRB assay relative to control; details: read-out: GI; summary of the method: as §1
[19] = Growth inhibition of human U251 cells at 10 uM after 48 hrs by SRB assay relative to control; details: U-251, 48 h, read-out: GI; summary of the method: as §4
[20] = Growth inhibition of human RXF393 cells at 10 uM after 48 hrs by SRB assay relative to control; details: RXF 393, 48 h, read-out: GI; summary of the method: as §1
[21] = Growth inhibition of human MDA-MB-468 cells at 10 uM after 48 hrs by SRB assay relative to control; details: MDA-MB-468, 48 h, read-out: GI; summary of the method: as §1
[22] = Growth inhibition of human MDA-MB-231 cells at 10 uM after 48 hrs by SRB assay relative to control; details: MDA-MB-231, 48 h, read-out: GI; summary of the method: as §1
[23] = Growth inhibition of human NCI/ADR-RES cells at 10 uM after 48 hrs by SRB assay relative to control; details: read-out: GI; summary of the method: as §1
Cancer cell lines [24] = assay: Potency index, ratio of 5-fluorouracil GI50 to compound GI50 for human non-small cell lung cancer cells; summary of the method: as §2
[25] = Growth inhibition of human colon cancer cells after 48 hrs by SRB assay; details: Cancer cell lines; summary of the method: as §3
Cancer cell lines [26] = assay: Potency index, ratio of 5-fluorouracil GI50 to compound GI50 for human ovarian cancer cells; summary of the method: as §2
[27] = Growth inhibition of human M14 cells at 10 uM after 48 hrs by SRB assay relative to control; details: M14, 48 h, read-out: GI; summary of the method: as §1
[28] = Growth inhibition of human OVCAR5 cells at 10 uM after 48 hrs by SRB assay relative to control; details: OVCAR-5, 48 h, read-out: GI; summary of the method: as §1
[29] = Growth inhibition of human melanoma cells after 48 hrs by SRB assay; details: Melanoma cell; summary of the method: as §3
[30] = Growth inhibition of human NCI-H460 cells at 10 uM after 48 hrs by SRB assay relative to control; details: NCI-H460, 48 h, read-out: GI; summary of the method: as §1
[31] = Growth inhibition of human HOP62 cells at 10 uM after 48 hrs by SRB assay relative to control; details: HOP-62, 48 h, read-out: GI; summary of the method: as §1
[32] = Growth inhibition of human A549 cells at 10 uM after 48 hrs by SRB assay relative to control; details: A549, 48 h, read-out: GI; summary of the method: as §1
[33] = Growth inhibition of human 786-0 cells at 10 uM after 48 hrs by SRB assay relative to control; details: 786-0, 48 h, read-out: GI; summary of the method: as §1
[34] = Growth inhibition of human renal cancer cells after 48 hrs by SRB assay; details: Cancer cell lines; summary of the method: as §3
[35] = Growth inhibition of human HL-60(TB) cells at 10 uM after 48 hrs by SRB assay relative to control; details: HL-60, 48 h, read-out: GI
Summary of the method: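 NCI disease-oriented human tumour cell line screen: primary single-dose assay at 10 μM across the full 60-cell-line panel spanning nine tumour subpanels.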

In the case of `COc1ccccc1-n1c(SCc2cc(OC)c(OC)c(OC)c2)nc2ccc(Cl)cc2c1=O`, the inhibition of growth at 10 µM [1] is reported as 83.6%, the RatioGI50 (Leukemia cell) is reported as 2 - 10 and the GI50 [2] is reported as 5.8 µM. The LC50 (concentration killing 50% of cells) [2] was greater than 100 µM, the TGI [2] was greater than 100 µM and the inhibition of growth at 10 µM [3] was less than 10%. It also gave an inhibition of growth at 10 µM [4] of 40.6%, an inhibition of growth at 10 µM [5] of 29.7% and an inhibition of growth at 10 µM [6] of 44.7%. For the same compound, the inhibition of growth at 10 µM [7] was 56.1%, the inhibition of growth at 10 µM [8] was 80.4% and the inhibition of growth at 10 µM [9] was 72.2%. It also gave a GI50 [10] of 6.7 µM, an LC50 (50% lethal concentration) [10] greater than 100 µM and a TGI [10] of 87.9 µM. For the same compound, the inhibition of growth at 10 µM [11] was 60.4%, the inhibition of growth at 10 µM [12] was 43.2% and the inhibition of growth at 10 µM [13] was 44.9%. For the same compound, the inhibition of growth at 10 µM [14] was less than 10%, the inhibition of growth at 10 µM [15] was 68.2% and the RatioGI50 (Cancer cell lines [16]) was 2 - 10. The RatioGI50 (Melanoma cell) was 2 - 10, the inhibition of growth at 10 µM [17] was 72% and the inhibition of growth at 10 µM [18] was 67.1%. It also gave an inhibition of growth at 10 µM [19] of 74.5%, an inhibition of growth at 10 µM [20] of 38.5% and an inhibition of growth at 10 µM [21] of 84.4%. For the same compound, the inhibition of growth at 10 µM [22] was 44.3%, the inhibition of growth at 10 µM [23] was 79.8% and the RatioGI50 (Cancer cell lines [24]) was 2 - 10. The GI50 [25] was 3.1 µM, the LC50 [25] was greater than 100 µM and the TGI [25] was greater than 100 µM. For the same compound, the RatioGI50 (Cancer cell lines [26]) was 2 - 10, the inhibition of growth at 10 µM [27] was 84.1% and the inhibition of growth at 10 µM [28] was 46.7%. It also gave a GI50 [29] of 4.2 µM, an LC50 [29] greater than 100 µM and a TGI [29] of 91.7 µM. The inhibition of growth at 10 µM [30] was 89.2%, the inhibition of growth at 10 µM [31] was 48.2% and the inhibition of growth at 10 µM [32] was 68.9%. It also gave an inhibition of growth at 10 µM [33] of 49%, a GI50 [34] of 10.6 µM and an LC50 [34] greater than 100 µM. It also gave a TGI [34] of 93.5 µM.

For `COc1ccc(-n2c(SCc3cc(OC)c(OC)c(OC)c3)nc3ccc(C)cc3c2=O)cc1`, the inhibition of growth at 10 µM [1] was 64.7%, the RatioGI50 (Leukemia cell) was 2 - 10 and the GI50 [2] was 34.5 µM. For the same compound, the LC50 (concentration killing 50% of cells) [2] was greater than 100 µM, the TGI [2] was greater than 100 µM and the inhibition of growth at 10 µM [3] was 60.7%. The inhibition of growth at 10 µM [4] was 26.3%, the inhibition of growth at 10 µM [5] was 17.8% and the inhibition of growth at 10 µM [6] was 15.8%. It also gave an inhibition of growth at 10 µM [7] of 32.2%, an inhibition of growth at 10 µM [8] of 25% and an inhibition of growth at 10 µM [9] of 66.4%. The GI50 [10] was 46.9 µM, the LC50 (50% lethal concentration) [10] was greater than 100 µM and the inhibition of growth at 10 µM [11] was 22.3%. It also gave an inhibition of growth at 10 µM [12] of 24.3%, an inhibition of growth at 10 µM [13] of 19.7% and an inhibition of growth at 10 µM [14] of 35.3%. The inhibition of growth at 10 µM [35] was 68.9%, the inhibition of growth at 10 µM [15] was 48.6% and the RatioGI50 (Cancer cell lines [16]) was 2 - 10. For the same compound, the RatioGI50 (Melanoma cell) was 2 - 10, the inhibition of growth at 10 µM [17] was 67.3% and the inhibition of growth at 10 µM [18] was 40.4%. The inhibition of growth at 10 µM [19] was 30.9%, the inhibition of growth at 10 µM [20] was 47.2% and the inhibition of growth at 10 µM [21] was 53.2%. For the same compound, the inhibition of growth at 10 µM [22] was 40.3%, the inhibition of growth at 10 µM [23] was 54.2% and the RatioGI50 (Cancer cell lines [24]) was 2 - 10. The GI50 [25] was 18.2 µM, the LC50 [25] was greater than 100 µM and the TGI [25] was greater than 100 µM. The RatioGI50 (Cancer cell lines [26]) was 2 - 10, the inhibition of growth at 10 µM [27] was 46.2% and the inhibition of growth at 10 µM [28] was 19.4%. For the same compound, the GI50 [29] was 19.7 µM, the LC50 [29] was greater than 100 µM and the TGI [29] was 89.4 µM. The inhibition of growth at 10 µM [30] was 26.2%, the inhibition of growth at 10 µM [31] was 34.8% and the inhibition of growth at 10 µM [32] was 49%. The inhibition of growth at 10 µM [33] was 15.9%, the GI50 [34] was 39.7 µM and the LC50 [34] was greater than 100 µM. For the same compound, the TGI [34] was 88.1 µM.
